Square brackets hold non-standard residues; d marks the D form. Ends that are not written are not given here. * marks the point of attachment. FITC = O=C1OC2(c3ccc(O)cc3Oc3cc(O)ccc32)c2ccc(NC(=S)*)cc21; pS = N[C@@H](COP(=O)(O)O)C(=O)O
How the values were obtained:
[1] = biological target: human Retinoblastoma protein AB domain with a stabilizing loop deletion (372-787Δ582-642) (human) (UniProt P06400); assay: fluorescence polarisation
[2] = biological target: T1, Rb (human Retinoblastoma protein AB domain) (Homo sapiens, UniProt P06400, DEL582-642); assay: Isothermal titration calorimetry; format: binding; details: ITC
T1 sequence (P06400 with tags, fused parts or gaps DEL582-642): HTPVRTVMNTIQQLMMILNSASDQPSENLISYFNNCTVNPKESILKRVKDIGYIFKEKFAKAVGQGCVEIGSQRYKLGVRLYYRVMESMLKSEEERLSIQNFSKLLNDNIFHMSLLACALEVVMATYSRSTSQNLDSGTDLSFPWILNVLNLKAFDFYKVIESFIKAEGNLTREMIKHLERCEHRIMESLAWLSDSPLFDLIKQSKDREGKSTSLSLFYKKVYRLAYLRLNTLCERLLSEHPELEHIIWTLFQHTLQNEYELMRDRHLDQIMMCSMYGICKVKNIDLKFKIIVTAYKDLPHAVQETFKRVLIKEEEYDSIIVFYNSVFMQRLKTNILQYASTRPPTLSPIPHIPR
Outline: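 Human Rb AB domain (residues 372–787, loop 582–642 deleted), expressed in E. coli, in the cell at 5–30 µM. Peptide/protein titrant in the syringe at 50–300 µM. Cell and syringe samples co-dialysed 48 h at 4 °C in 20 mM sodium phosphate pH 7.0, 200 mM NaCl, 5 mM 2-mercaptoethanol, then degassed. Run at 20.0 °C unless stated, also 10–30 °C. 28 × 10-µl or 13 × 3-µl injections; enthalpy per mole of injectant fitted to a single-site model.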

[3] = biological target: T2, human Retinoblastoma protein AB domain with a stabilizing loop deletion (372-787Δ582-642) (human, UniProt P06400 372-787, Δ582–642); assay: fluorescence polarisation
T2 sequence (looked up): T1 sequence (P06400 with tags, fused parts or gaps DEL582-642)

[4] = biological target: T2, human Retinoblastoma protein AB domain …; assay: ITC
[5] = biological target: T2, human Retinoblastoma protein AB domain …; assay: fluorescence polarisation + ITC
DNA = details: Oct-1 binding to DNA; cited from earlier work
[6] = biological target: T2, human Retinoblastoma protein AB domain …; assay: fluorescence polarisation; remark: listed apart in the source
[7] = biological target: T3, Rb (human Retinoblastoma protein AB domain, 372–787Δ582–642) (Homo sapiens, UniProt P06400, DEL582-642); assay: Fluorescence polarization direct titration of FITC-labelled constructs with Rb; format: binding
T3 sequence (P06400 with tags, fused parts or gaps DEL582-642): T1 sequence (P06400 with tags, fused parts or gaps DEL582-642)

[8] = biological target: T1, Rb (human Retinoblastoma protein AB domain); assay: E2F competition; format: binding; details: MBP fusion protein, competition experiment
[9] = from direct titration KD values

Molecule “Hum-2–2x: tandem repeat of the Hum-2 (HAdV40) linker between the HAdV5 E1AE2F and E1A_(LxCxE) motifs, MBP fusion” has a KD/KD,E1AWT [1] of 1.1.

In the case of 116-VPEVIDLTCHEAGFPP-131 [E1ALxCxE], the “thermodynamic origin of binding to Rb” value ([2]; 20 mM Sodium Phosphate pH 7.0, 200 mM NaCl, 5mM 2-mercapto ethanol, 20 °C) is reported as “enthalpically driven”.

B1: FITC-labelled E1AΔE (domain or fragment)
chain: SHFEPPTAAAADLDVTAPEDPNEEAVSQIFPDSVMLAVQEGIDLLTFPPAPGSPEPPHLSRQPEQPEQRALGPVSMPNLVPEVIDLTCHEAGFPPSDDEDEEGEEFVLDY
modifications: FITC (fluorescein 5-isothiocyanate) on the N-terminus
B1: binds [3].

B2: FITC-labelled E1AΔL (domain or fragment)
chain: SHFEPPTLHELYDLDVTAPEDPNEEAVSQIFPDSVMLAVQEGIDLLTFPPAPGSPEPPHLSRQPEQPEQRALGPVSMPNLVPEVIDAAAAAGFPPSDDEDEEGEEFVLDY
modifications: FITC (fluorescein 5-isothiocyanate) on the N-terminus
B2: binds [3].

B3: E1AΔL: E1AWT variant with LxCxE motif mutated to poly-alanine (122-LTCHE-126Δ122-AAAA-125) (protein)
chain: B2 chain
modifications: left off: MBP, end not stated, cleaved
With B3 the “heat behaviour of binding to Rb (exothermic/endothermic)” value ([2]; Rb in cell, peptide/protein as titrant) was “endothermic”.

SPSLDQDDYLWGLEAGEGISDLFD [Human E2F2 peptide (404-427)]: binds [4].

With VPEVIDLTCHEAGFPP[pS]DDEDEEG [E1A_(LxCxE-ACP) peptide (HAdV5 E1A 116-139, phosphorylated at Ser132)] the “fold increase in binding affinity over E1A_(LxCxE)” value [5] was 5 fold.

{FITC}-VPEVIDLTCHEAGFPP [FITC-labelled E1A_(LxCxE) peptide (HAdV5 E1A 116-131)]: binds [3].

B4: Oct-1: POU domain activator Oct-1 binding to DNA (protein, UniProt P14859 1-743, looked up)
POU domain, class 2, …: MNNPSETSKPSMESGDGNTGTQTNGLDFQKQPVPVGGAISTAQAQAFLGHLHQVQLAGTSLQAAAQSLNVQSKSNEESGDSQQPSQPSQQPSVQAAIPQTQLMLAGGQITGLTLTPAQQQLLLQQAQAQAQLLAAAVQQHSASQQHSAAGATISASAATPMTQIPLSQPIQIAQDLQQLQQLQQQNLNLQQFVLVHPTTNLQPAQFIISQTPQGQQGLLQAQNLLTQLPQQSQANLLQSQPSITLTSQPATPTRTIAATPIQTLPQSQSTPKRIDTPSLEEPSDLEELEQFAKTFKQRRIKLGFTQGDVGLAMGKLYGNDFSQTTISRFEALNLSFKNMCKLKPLLEKWLNDAENLSSDSSLSSPSALNSPGIEGLSRRRKKRTSIETNIRVALEKSFLENQKPTSEEITMIADQLNMEKEVIRVWFCNRRQKEKRINPPSSGGTSSSPIKAIFPSPTSLVATTPSLVTSSAATTLTVSPVLPLTSAAVTNLSVTGTSDTTSNNTATVISTAPPASSAVTSPSLSPSPSASASTSEASSASETSTTQTTSTPLSSPLGTSQVMVTASGLQTAAAAALQGAAQLPANASLAAMAAAAGLNPSLMAPSQFAAGGALLSLNPGTLSGALSPALMSNSTLATIQALASGGSLPITSLDATGNLVFANAGGAPNIVTAPLFLNPQNLSLLTSNPVSLVSAAAASAGNSAPVASLHATSTSAESIQNSLFTVASASGAASTTTTASKAQ
In the case of B4, the Kd (DNA) is given as 71 pM and the “affinity enhancement by tethering” value (DNA) is given as 2100 fold.

B5: MBP-E1AWT (uncleaved MBP fusion of HAdV5 E1A 36-146) (domain or fragment)
chain: SHFEPPTLHELYDLDVTAPEDPNEEAVSQIFPDSVMLAVQEGIDLLTFPPAPGSPEPPHLSRQPEQPEQRALGPVSMPNLVPEVIDLTCHEAGFPPSDDEDEEGEEFVLDY
B5 gave a Kd [6] of 75 ± 17 pM.

B6: E1AWT: adenovirus serotype 5 (HAdV5) Early 1A protein fragment (36–146), minimal Rb binding region (protein)
chain: B5 chain
modifications: left off: MBP, end not stated, cleaved
For B6, the “Ceff obtained from the affinities of the construct and the isolated motifs” value ([7]; Ceff=(KD,E2F*KD,LxCxE)/KD) was 0.52 ± 0.09 mM, the “total ΔGBINDING” value ([7]; binding to Rb) was -14.24 kcal/mol and the “affinity enhancement compared to E2F2” value [7, 9] was 40 fold. For the same molecule, the “affinity enhancement compared to the individual E1A SLiMs” value [7, 9] was 4000 fold.

B7: MBP-E1AWT: uncleaved MBP fusion protein of E1AWT (protein)
chain: B5 chain
modifications: left off: MBP, end not stated, kept
With B7 the “binding affinity compared with cleaved E1AWT” value [8] was “same binding affinity as cleaved E1AWT”.
